Measured values from ChEMBL document CHEMBL1156283, “Discovery and optimization of 2-(4-substituted-pyrrolo[2,3-b]pyridin-3-yl)methylene-4-hydroxybenzofuran-3(2H)-ones as potent and selective ATP-competitive inhibitors of the mammalian target of rapamycin (mTOR)” (Bioorg Med Chem Lett, 2010).

Columns and labels:
[1] = organism: Homo sapiens; test: Selectivity ratio of IC50 for PI3Kalpha to IC50 for mTOR
Outline: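 Selectivity is calculated as the IC50 against PI3K divided by the IC50 against mTOR.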

[2] = target: Serine/threonine-protein kinase mTOR (Homo sapiens, UniProt P42345); test: Inhibition of mTOR
[3] = system: LNCaP; test: Cytotoxicity against human LNCAP cells; assay type: functional, cell-based
[4] = Half life in mouse microsomes in phase 1 using NADPH as a cofactor; assay type: ADME, Microsome
[5] = Half life in mouse microsomes in phase 1/2 using NADPH and UDPGA as a cofacto; assay type: ADME, Microsome
[6] = target: Phosphatidylinositol 4,5-bisphosphate 3-kinase catalytic subunit alpha isoform (Homo sapiens, UniProt P42336); test: Inhibition of PI3Kalpha
Chain of Phosphatidylinositol 4,5-bisphosphate 3-kinase catalytic subunit alpha isoform (P42336 whole entry, canonical isoform): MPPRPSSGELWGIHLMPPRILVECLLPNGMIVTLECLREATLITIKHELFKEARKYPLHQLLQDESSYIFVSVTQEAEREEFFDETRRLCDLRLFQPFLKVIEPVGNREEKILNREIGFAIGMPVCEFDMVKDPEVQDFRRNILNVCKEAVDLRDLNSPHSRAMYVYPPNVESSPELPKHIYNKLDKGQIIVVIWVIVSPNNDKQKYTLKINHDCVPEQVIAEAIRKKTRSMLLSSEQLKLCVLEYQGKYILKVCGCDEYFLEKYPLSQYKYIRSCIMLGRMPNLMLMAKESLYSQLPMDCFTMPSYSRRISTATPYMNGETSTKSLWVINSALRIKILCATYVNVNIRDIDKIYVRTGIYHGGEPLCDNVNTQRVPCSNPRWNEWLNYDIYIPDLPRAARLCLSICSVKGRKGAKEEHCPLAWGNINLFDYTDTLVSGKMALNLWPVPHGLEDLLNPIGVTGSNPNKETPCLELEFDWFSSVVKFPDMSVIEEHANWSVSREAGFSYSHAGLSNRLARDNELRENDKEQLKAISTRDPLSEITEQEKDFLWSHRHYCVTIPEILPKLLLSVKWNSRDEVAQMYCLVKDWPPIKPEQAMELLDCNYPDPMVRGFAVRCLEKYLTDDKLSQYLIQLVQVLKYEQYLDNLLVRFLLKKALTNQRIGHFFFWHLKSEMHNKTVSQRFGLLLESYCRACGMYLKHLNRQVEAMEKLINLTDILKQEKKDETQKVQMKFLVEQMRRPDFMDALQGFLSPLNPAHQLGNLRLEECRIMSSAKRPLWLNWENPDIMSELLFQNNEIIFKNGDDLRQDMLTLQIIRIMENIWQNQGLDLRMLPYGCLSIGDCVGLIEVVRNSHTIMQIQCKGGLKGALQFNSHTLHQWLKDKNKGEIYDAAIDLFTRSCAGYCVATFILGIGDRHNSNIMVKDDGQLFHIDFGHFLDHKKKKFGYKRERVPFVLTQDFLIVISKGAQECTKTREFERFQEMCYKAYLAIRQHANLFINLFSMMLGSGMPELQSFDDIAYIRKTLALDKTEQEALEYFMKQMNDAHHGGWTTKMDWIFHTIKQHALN

[7] = target: MAP kinase-activated protein kinase 2 (Homo sapiens, UniProt P49137)
Chain of MAP kinase-activated protein kinase 2 (P49137 whole entry): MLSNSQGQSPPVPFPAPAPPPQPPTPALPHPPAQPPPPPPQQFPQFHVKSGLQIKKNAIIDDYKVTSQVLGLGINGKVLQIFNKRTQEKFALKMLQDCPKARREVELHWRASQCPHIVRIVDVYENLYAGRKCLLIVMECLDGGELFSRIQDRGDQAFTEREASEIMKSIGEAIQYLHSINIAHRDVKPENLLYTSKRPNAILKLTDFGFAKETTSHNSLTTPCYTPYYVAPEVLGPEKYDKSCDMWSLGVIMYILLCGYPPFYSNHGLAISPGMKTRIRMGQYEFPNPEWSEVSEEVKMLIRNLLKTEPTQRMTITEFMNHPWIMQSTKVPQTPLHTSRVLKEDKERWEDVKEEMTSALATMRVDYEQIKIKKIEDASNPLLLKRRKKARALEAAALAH

[8] = target: Tyrosine-protein kinase ABL1 (Homo sapiens, UniProt P00519); test: Inhibition of ABL1
[9] = target: Glycogen synthase kinase-3 beta (Homo sapiens, UniProt P49841); test: Inhibition of GSK3-beta
Chain of Glycogen synthase kinase-3 beta (P49841 whole entry): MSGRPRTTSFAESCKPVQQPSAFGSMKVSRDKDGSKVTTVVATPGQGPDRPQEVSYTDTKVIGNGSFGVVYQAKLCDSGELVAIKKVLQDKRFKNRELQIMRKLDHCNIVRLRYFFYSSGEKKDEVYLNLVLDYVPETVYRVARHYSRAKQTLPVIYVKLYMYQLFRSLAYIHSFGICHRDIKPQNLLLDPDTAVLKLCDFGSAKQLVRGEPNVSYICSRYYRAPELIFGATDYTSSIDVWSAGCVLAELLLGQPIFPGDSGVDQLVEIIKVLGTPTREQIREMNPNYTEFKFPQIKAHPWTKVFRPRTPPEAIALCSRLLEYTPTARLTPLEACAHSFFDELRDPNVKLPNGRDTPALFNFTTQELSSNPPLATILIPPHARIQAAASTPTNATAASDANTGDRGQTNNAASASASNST

[10] = target: Ribosomal protein S6 kinase alpha-1 (Homo sapiens, UniProt Q15418); test: Inhibition of RSK1
Chain of Ribosomal protein S6 kinase alpha-1 (Q15418 whole entry): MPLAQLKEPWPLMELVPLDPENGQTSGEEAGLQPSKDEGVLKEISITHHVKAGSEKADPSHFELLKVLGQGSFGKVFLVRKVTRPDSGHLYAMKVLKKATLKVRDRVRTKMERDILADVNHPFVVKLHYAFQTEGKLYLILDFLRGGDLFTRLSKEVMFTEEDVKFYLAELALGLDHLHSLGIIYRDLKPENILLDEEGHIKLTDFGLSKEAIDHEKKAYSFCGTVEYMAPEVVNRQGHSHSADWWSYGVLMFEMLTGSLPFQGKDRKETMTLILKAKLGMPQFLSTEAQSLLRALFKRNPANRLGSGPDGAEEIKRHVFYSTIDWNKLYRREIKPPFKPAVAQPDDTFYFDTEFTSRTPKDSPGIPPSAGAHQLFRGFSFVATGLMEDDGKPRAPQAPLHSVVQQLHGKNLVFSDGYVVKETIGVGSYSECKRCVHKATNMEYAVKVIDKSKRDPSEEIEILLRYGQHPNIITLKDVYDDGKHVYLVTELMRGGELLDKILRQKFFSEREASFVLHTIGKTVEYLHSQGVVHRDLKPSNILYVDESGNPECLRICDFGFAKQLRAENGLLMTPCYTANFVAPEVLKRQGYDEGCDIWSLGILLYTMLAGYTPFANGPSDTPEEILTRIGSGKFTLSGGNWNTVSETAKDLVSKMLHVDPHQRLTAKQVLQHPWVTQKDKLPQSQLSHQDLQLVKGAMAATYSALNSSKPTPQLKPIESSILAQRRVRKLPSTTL

[11] = target: Cyclin-dependent kinase 1 (Homo sapiens, UniProt P06493); test: Inhibition of CDK1
Chain of Cyclin-dependent kinase 1 (P06493 whole entry): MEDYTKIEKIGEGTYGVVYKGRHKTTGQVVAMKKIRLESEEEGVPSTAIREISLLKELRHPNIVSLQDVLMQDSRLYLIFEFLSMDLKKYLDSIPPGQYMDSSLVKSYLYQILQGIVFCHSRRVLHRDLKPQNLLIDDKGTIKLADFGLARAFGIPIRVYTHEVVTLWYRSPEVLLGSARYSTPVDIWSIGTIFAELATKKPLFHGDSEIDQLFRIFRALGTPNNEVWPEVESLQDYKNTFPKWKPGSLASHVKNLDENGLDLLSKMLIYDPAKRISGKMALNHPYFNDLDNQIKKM

[12] = target: Aurora kinase B (Homo sapiens, UniProt Q96GD4); test: Inhibition of Aurora B
Chain of Aurora kinase B (Q96GD4 whole entry): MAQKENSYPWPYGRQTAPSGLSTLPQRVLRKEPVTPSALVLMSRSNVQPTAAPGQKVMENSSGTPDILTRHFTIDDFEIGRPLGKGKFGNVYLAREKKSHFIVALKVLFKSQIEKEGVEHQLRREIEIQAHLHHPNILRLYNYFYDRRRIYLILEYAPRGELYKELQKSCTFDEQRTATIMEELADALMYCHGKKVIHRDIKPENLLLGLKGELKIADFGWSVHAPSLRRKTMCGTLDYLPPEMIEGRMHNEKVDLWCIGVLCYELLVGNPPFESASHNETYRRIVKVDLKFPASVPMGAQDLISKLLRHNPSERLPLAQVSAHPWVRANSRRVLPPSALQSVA

[13] = target: Fibroblast growth factor receptor 1 (Homo sapiens, UniProt P11362)
Chain of Fibroblast growth factor receptor 1 (P11362 whole entry): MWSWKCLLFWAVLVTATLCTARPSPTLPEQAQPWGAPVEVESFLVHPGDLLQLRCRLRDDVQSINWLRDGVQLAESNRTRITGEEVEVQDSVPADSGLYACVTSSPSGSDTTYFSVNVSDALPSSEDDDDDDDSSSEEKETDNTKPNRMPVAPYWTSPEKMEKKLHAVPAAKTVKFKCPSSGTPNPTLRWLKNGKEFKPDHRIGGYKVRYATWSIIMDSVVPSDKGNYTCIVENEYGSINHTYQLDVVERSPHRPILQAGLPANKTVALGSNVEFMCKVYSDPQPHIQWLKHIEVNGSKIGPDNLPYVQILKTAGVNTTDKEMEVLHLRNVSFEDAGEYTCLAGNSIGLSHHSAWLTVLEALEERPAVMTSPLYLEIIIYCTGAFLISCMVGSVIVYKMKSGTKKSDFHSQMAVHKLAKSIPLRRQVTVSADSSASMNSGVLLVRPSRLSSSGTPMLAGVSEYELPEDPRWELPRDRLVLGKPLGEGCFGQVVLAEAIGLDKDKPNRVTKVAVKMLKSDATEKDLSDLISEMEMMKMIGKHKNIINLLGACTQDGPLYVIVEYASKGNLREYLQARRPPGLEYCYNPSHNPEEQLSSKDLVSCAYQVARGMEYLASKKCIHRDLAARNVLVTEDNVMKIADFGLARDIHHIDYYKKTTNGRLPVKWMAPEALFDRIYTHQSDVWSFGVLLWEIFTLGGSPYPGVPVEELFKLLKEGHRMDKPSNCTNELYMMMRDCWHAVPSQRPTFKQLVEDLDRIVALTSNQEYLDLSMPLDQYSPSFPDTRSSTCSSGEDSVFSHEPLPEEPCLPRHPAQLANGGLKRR

[14] = target: Cyclin-dependent kinase 2 (Homo sapiens, UniProt P24941); test: Inhibition of CDK2
[15] = target: Tyrosine-protein kinase Lyn (Homo sapiens, UniProt P07948); test: Inhibition of LYN A
[16] = target: Tyrosine-protein kinase HCK (Homo sapiens, UniProt P08631); test: Inhibition of HCK
Chain of Tyrosine-protein kinase HCK (P08631 whole entry): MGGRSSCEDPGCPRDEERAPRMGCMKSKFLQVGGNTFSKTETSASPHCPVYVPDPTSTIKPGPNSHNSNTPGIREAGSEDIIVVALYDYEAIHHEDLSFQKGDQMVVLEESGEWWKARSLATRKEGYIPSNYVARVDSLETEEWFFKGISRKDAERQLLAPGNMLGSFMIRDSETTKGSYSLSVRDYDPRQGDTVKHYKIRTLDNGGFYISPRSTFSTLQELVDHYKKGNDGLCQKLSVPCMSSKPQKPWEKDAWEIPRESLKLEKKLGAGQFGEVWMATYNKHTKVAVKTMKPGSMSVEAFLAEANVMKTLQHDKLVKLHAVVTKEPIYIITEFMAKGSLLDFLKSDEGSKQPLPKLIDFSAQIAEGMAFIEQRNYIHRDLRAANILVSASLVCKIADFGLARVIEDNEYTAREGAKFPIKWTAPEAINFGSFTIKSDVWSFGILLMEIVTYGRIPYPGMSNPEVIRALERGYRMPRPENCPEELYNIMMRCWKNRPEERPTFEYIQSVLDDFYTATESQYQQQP

[17] = target: Mitogen-activated protein kinase 1 (Homo sapiens, UniProt P28482)
Chain of Mitogen-activated protein kinase 1 (P28482 whole entry): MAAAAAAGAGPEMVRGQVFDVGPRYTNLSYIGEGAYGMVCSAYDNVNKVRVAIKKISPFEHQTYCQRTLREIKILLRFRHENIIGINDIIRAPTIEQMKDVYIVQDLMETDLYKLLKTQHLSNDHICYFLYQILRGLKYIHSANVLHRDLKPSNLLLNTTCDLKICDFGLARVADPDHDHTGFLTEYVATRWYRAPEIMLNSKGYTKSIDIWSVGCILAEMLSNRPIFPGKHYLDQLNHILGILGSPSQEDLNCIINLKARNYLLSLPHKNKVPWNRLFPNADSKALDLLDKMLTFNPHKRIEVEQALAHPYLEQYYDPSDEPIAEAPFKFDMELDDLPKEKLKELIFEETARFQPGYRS

[18] = target: Glycogen synthase kinase-3 alpha (Homo sapiens, UniProt P49840); test: Inhibition of GSK3alpha

Ratio IC50 [1] | IC50 [2] | half-life [4] | half-life [5] | Compound | IC50 [3] | further results
41 | 0.72 nM | – | – | Cn1cc(/C=C2\Oc3cccc(O)c3C2=O)c2c(N3CCC(C(N)=O)CC3)ccnc21 | 10 nM | –
103 | 0.56 nM | 6 min | 2 min | Cn1cc(/C=C2\Oc3cccc(O)c3C2=O)c2c(-c3ccc(C(=O)N4CC5CCC(C4)O5)cc3)ccnc21 | 8 nM | –
274 | 0.38 nM | – | – | Cn1cc(/C=C2\Oc3cccc(O)c3C2=O)c2c(N3CC4CCC(C3)O4)ccnc21 | 2 nM | –
1.7 | 42 nM | – | – | Cn1cc(/C=C2\Oc3cc(O)cc(O)c3C2=O)c2cccnc21 | 6500 nM | IC50 [6]: 77 nM
98 | – | – | – | CCn1cc(/C=C2\Oc3cccc(O)c3C2=O)c2c(-c3ccc(C(=O)N4CCN(CCO)CC4)cc3)ccnc21 | 4 nM | IC50 [6]: 455 nM
26 | – | > 30 min | 16 min | Cn1cc(/C=C2\Oc3cccc(O)c3C2=O)c2c(N3CCC(C(=O)N4CC5CCC(C4)O5)CC3)ccnc21 | 1 nM | IC50 [6]: 52 nM
256 | 0.39 nM | > 30 min | > 30 min | Cn1cc(/C=C2\Oc3cccc(O)c3C2=O)c2c(-c3ccc(C(=O)N4CCN(CCO)CC4)cc3)ccnc21 | 1 nM | –
46 | – | – | – | CN1CCN(c2ccnc3c2c(/C=C2\Oc4cc(O)cc(O)c4C2=O)cn3C)CC1 | 110 nM | IC50 [6]: 43 nM
63 | 2.75 nM | – | – | CN1CCN(c2ccnc3c2c(/C=C2\Oc4cccc(O)c4C2=O)cn3C)CC1 | 3 nM | –
70 | – | 28 min | 24 min | CN1CCN(C(=O)c2ccc(-c3ccnc4c3c(/C=C3\Oc5cccc(O)c5C3=O)cn4C)cc2)CC1 | 9 nM | –
137 | 0.46 nM | 20 min | 2 min | Cn1cc(/C=C2\Oc3cc(O)cc(O)c3C2=O)c2c(-c3ccccc3)ccnc21 | 77 nM | –
45 | – | > 30 min | > 30 min | Cn1cc(/C=C2\Oc3cccc(O)c3C2=O)c2c(N3CCC(C(=O)N4CCOCC4)CC3)ccnc21 | < 1 nM | –
11 | – | – | – | Cn1cc(/C=C2\Oc3cc(O)ccc3C2=O)c2c(-c3ccccc3)ccnc21 | 1800 nM | –
32.8 | – | – | – | CN(C)C(=O)c1ccccc1-c1ccnc2c1c(/C=C1\Oc3cccc(O)c3C1=O)cn2C | > 60000 nM | –
97 | – | > 30 min | 10 min | Cn1cc(/C=C2\Oc3cccc(O)c3C2=O)c2c(-c3ccc(C(=O)N4CCOCC4)cc3)ccnc21 | 1 nM | –
24 | – | – | – | Cn1cc(/C=C2\Oc3cccc(O)c3C2=O)c2c(N3CCOCC3)ccnc21 | 5 nM | –

Second part, the molecule before the results:

Compound | Ratio IC50 [1] | IC50 [2] | half-life [4] | half-life [5] | IC50 [3] | further results
CN(C)C(=O)C1CCN(c2ccnc3c2c(/C=C2\Oc4cccc(O)c4C2=O)cn3C)CC1 | 46 | 0.67 nM | > 30 min | 20 min | 1 nM | IC50 [6]: 30 nM
Cn1cc(/C=C2\Oc3cccc(O)c3C2=O)c2c(N3CCC(C(=O)N4CCN(CCO)CC4)CC3)ccnc21 | 13 | 1.85 nM | > 30 min | 14 min | 1 nM | IC50 [6]: 25 nM
Cn1cc(/C=C2\Oc3cccc(O)c3C2=O)c2c(-c3ccc(C(=O)NCCO)cc3)ccnc21 | – | – | – | – | – | IC50 [7]: 6.5 nM; IC50 [8]: 9.7 µM; IC50 [9]: 5.9 µM; IC50 [10]: 45.9 µM; IC50 [11]: 39.2 µM; IC50 [12]: 22.2 µM; IC50 [13]: 50 nM; IC50 [14]: 35.5 µM; IC50 [15]: 27.7 µM; IC50 [16]: 27.1 µM; IC50 [17]: 50 nM; IC50 [18]: 10.6 µM
CN(C)C(=O)c1ccc(-c2ccnc3c2c(/C=C2\Oc4cccc(O)c4C2=O)cn3C)cc1 | 65 | 0.55 nM | – | – | 4 nM | –
CN1CCN(C(=O)C2CCN(c3ccnc4c3c(/C=C3\Oc5cccc(O)c5C3=O)cn4C)CC2)CC1 | 12 | – | > 30 min | > 30 min | < 1 nM | –
Cn1cc(/C=C2\Oc3cccc(O)c3C2=O)c2c(N3CCC(N)CC3)ccnc21 | 6 | – | – | – | 240 nM | –
CN(C)C(=O)c1cccc(-c2ccnc3c2c(/C=C2\Oc4cccc(O)c4C2=O)cn3C)c1 | 20.5 | – | – | – | 600 nM | –
Cn1cc(/C=C2\Oc3cccc(O)c3C2=O)c2c(N3C4CCC3COC4)ccnc21 | 9 | – | – | – | 2 nM | –
Cn1cc(/C=C2\Oc3cc(O)cc(O)c3C2=O)c2c(-c3ccccc3)cccc21 | – | – | – | – | 1400 nM | IC50 [6]: 1480 nM
Cn1cc(/C=C2\Oc3cccc(O)c3C2=O)c2c(-c3ccccc3)ccnc21 | 25.8 | 3.45 nM | 22 min | – | – | –
Cn1cc(/C=C2\Oc3cccc(O)c3C2=O)c2c(N3CCC(CN)CC3)ccnc21 | 9 | – | – | – | 75 nM | –
